Results pooled from the literature.
Compare with care: the assays were run in different laboratories.
Target: Serine/threonine-protein kinase Nek9 (NEK9, Homo sapiens, UniProt Q8TD19)
Sequence (Q8TD19 1-979, as in one of the studies): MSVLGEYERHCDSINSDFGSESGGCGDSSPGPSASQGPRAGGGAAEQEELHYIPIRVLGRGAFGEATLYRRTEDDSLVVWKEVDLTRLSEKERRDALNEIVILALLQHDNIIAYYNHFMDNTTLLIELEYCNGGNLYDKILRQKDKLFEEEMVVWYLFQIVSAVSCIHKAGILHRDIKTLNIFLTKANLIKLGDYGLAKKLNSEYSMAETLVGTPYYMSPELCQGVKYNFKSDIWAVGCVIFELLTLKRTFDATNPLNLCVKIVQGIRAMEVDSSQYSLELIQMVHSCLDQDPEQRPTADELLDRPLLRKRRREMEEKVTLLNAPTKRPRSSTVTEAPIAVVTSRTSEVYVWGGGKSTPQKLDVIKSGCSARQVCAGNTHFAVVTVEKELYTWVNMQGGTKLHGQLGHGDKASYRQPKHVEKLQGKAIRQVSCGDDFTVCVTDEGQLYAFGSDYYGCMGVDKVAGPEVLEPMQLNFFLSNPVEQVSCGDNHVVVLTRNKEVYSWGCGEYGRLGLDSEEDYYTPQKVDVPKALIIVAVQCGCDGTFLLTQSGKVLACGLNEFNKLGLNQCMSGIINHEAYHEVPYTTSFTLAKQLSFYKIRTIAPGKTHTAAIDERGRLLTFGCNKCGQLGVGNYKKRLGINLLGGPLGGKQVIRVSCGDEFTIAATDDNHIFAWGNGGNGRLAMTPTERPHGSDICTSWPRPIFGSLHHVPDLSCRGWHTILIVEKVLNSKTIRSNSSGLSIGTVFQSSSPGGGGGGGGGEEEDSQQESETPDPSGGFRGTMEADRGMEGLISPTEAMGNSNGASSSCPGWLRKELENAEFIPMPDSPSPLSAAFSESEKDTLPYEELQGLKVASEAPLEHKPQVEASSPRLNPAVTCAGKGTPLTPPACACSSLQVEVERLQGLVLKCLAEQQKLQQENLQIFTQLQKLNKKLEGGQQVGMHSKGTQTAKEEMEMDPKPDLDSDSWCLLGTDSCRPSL

O=c1[nH]c2ccccc2n1C1CCN(Cc2ccc(-c3[nH]c4cc5ncnc5cc4nc3-c3ccccc3)cc2)CC1 — remaining signal (cell-free assay; 0.5 µM): 99.2%
Cn1cc(-c2cccc(N3CCc4c(sc5c4CC(C)(C)C5)C3=O)c2CO)cc(Nc2ccncn2)c1=O — inhibition (enzyme activity; inhibitor; 1 µM): -1%
Cn1cncc1[C@](O)(COc1ccc(C#N)cc1-c1ccc(OC(F)(F)F)cc1)c1ccc(C#N)cc1 — remaining binding (cell-free assay; competition with immobilised ligand; 1 µM): 72%
Cn1cc(-c2cc(F)cc(N3CCn4c(cc5c4CCCC5)C3=O)c2CO)cc(Nc2ccc(N3CCN(C4COC4)CC3)cn2)c1=O — inhibition (enzyme activity; inhibitor; 0.1 µM): 6%
COc1ncccc1-c1cnn2ccc(N3CCN(C(=O)OC(C)C)CC3)nc12 — remaining binding (binding; competition with immobilised ligand; 1 µM): 100%
Nc1ncc(-c2nc(N3CCOCC3)nc(N3CCOCC3)n2)c(C(F)F)n1 — remaining binding (binding; competition with immobilised ligand; 10 µM): 92%
CC(C)(C)c1cc(C=C(C#N)C#N)cc(Br)c1O — remaining activity (enzyme activity; inhibitor; 0.5 µM): 103%
CCN1CCN(Cc2ccc(NC(=O)c3ccc(C)c(Oc4ccnc5[nH]ccc45)c3)cc2C(F)(F)F)CC1 — inhibition (target engagement in cells; inhibitor; chemoproteomics; Huh-7; 10 µM): -10.9%
